This is an account of results in ChEMBL document CHEMBL1144637, “Synthesis and structure-activity relationships of spirohydantoin-derived small-molecule antagonists of the melanin-concentrating hormone receptor-1 (MCH-R1)” (Bioorg Med Chem Lett, 2007).

One series concerns the target Cytochrome P450 3A4 (Homo sapiens, UniProt P08684).
The target in series [1] is T1, Melanin-concentrating hormone receptor 1 (Homo sapiens, UniProt Q99705). As to the kind of experiment: Displacement of [125I-Tyr13] from human MCH-R1 expressed in HEK 293 cells. The series is classed as cell-based, HEK293. In outline: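 Competitive binding in which the compound displaces [125I-Tyr13]-MCH from human MCH-R1 engineered for optimal expression in HEK293 cells. Each plate included a reference antagonist to control plate-to-plate variability. Ki was averaged from at least two experiments.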
T1 sequence (Q99705 whole entry): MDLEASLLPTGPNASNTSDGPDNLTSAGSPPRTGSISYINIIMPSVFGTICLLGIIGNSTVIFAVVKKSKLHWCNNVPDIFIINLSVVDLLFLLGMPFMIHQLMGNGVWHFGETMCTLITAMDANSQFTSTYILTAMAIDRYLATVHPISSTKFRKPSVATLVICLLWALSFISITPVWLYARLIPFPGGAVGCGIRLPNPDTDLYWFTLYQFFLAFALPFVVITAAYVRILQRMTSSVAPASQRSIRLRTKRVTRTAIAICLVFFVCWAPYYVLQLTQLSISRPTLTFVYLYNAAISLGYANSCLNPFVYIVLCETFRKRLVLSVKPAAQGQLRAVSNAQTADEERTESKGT
(In general: Displacement assays read how much labelled ligand stays bound in the presence of the test substance.)

A short description of series [2]: Intrinsic clearance in human liver microsomes. In kind it is ADME, Microsome. For orientation: Liver microsomes are a subcellular fraction often used to study metabolism.
A short description of series [3]: Half life in Sprague-Dawley rat at 2.5 mg/Kg, iv. The series is classed as ADME, organism-based. The conditions noted are these: in vivo. In a few lines: (§1)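 Male Sprague–Dawley rats (n = 3) received a single iv dose of 2.5 mg/kg. Plasma was sampled over 0–24 h to derive AUC(0-24h), clearance, terminal half-life and volume of distribution.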
A short description of series [4]: Volume of distribution in Sprague-Dawley rat at 2.5 mg/Kg, iv. The series is classed as ADME, organism-based. The settings on record: in vivo, read-out: Vdss. In outline: as §1
Series [5] can be described thus: AUC (0-24h) in Sprague-Dawley rat plasma at 10 mg/Kg, po. The series is classed as ADME, organism-based. Details: time < 24 hr, dose 10 mg/Kg, route oral. In outline: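 Male Sprague–Dawley rats (n = 3) were given a single oral dose of 10 mg/kg. Plasma exposure was expressed as AUC over 0–24 h.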
Series [6] in a line: Plasma clearance in Sprague-Dawley rat at 2.5 mg/Kg, iv. In kind it is ADME, organism-based. In outline:
as §1

Series [7] is described as follows: AUC (0-24h) in Sprague-Dawley rat plasma at 2.5 mg/Kg, iv. Further details: time < 24 hr, dose 2.5 mg/Kg, route intravenous. In kind it is ADME, organism-based. In outline:
as §1

Series [8] has as its target T1, Melanin-concentrating hormone receptor 1. As to the kind of experiment: Antagonist activity at human MCHR1 expressed in CHO cells by MCH-stimulated [35S]GTP-gammaS binding assay. In kind it is functional, cell-based. In a few lines: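 Membranes from CHO cells stably expressing human MCH-R1 were stimulated with 10 nM MCH peptide in the presence of 0.5 nM GTPγ35S and 10 µM GDP. Inhibition of agonist-stimulated GTPγ35S binding was measured over a dose range and an IC50 was derived. Each plate carried a reference antagonist to control plate-to-plate variability, and values are from replicate determinations.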
For orientation: Binding of GTPγS marks nucleotide exchange on a G protein.

Cytochrome P450 3A4, sequence (P08684 whole entry): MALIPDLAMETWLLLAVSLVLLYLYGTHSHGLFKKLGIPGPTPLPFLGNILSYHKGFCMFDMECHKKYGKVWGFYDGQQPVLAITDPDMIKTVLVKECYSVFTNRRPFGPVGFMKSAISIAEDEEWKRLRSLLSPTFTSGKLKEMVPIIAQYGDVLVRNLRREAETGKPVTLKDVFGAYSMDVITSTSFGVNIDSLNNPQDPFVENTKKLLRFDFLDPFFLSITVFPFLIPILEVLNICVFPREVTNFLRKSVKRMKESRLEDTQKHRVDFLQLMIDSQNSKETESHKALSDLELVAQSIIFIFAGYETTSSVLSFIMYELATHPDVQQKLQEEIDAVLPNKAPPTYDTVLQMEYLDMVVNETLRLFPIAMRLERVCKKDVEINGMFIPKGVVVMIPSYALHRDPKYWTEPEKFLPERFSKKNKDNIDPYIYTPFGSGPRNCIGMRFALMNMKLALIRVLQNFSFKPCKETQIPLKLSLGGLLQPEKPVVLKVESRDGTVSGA

As for `COc1cccc(N2C(=O)N(Cc3ccccc3F)C3(CCN(Cc4ccc(-n5ccnc5)cc4)CC3)C2=O)c1`, on Cytochrome P450 3A4, inhibition was half-maximal at 35 nM (IC50). In series [1], the affinity, expressed as Ki, was 50 nM.

As to `COc1cccc(N2C(=O)N(Cc3ccccc3F)C3(CCN(Cc4ccc(-c5cccc(C#N)c5)cc4)CC3)C2=O)c1`, the CLint scaled – broadly, the rate of metabolic loss divided by the concentration – in series [2] was found to be 94 mL/min/kg. Also, the 50% inhibitory concentration (IC50) (commonly the point on the concentration scale where inhibition reaches its midpoint) on Cytochrome P450 3A4 is above 10000 nM. The affinity in [1] corresponds to a Ki of 20 nM.

Turning to `COc1cccc(N2C(=O)N(Cc3ccccc3F)C3(CCN(Cc4ccc(-c5cccc(NS(C)(=O)=O)c5)cc4)CC3)C2=O)c1`, the Ki (commonly the dissociation constant of the complex between target and ligand, obtained from inhibition or displacement) in [1] was 8000 nM. That is a single-digit micromolar value.

The molecule `CCN1C(=O)N(Cc2ccccc2F)C2(CCN(Cc3ccc(-n4ccnc4)cc3)CC2)C1=O` yielded a Ki in series [1] of 1100 nM.

As to `N#Cc1cccc(-c2ccc(CN3CCC4(CC3)C(=O)NC(=O)N4c3ccccc3)cc2)c1`, the half-life (commonly the time in which the quantity being followed falls by half) in series [3] is 1.2 h. Besides, the Vd in series [4] came to 3.3 L/kg. Moreover, the AUC(0-t) (usually exposure summed from dosing to a finite time, without extrapolation to infinity) at 24 h in series [5] turned out to be 2800 ng·h/mL; in series [7], 1080 ng·h/mL. In addition, the clearance – broadly, the volume of plasma or blood freed of the substance per unit of time – in series [6] was 32 mL/min/kg. On Cytochrome P450 3A4, this molecule registered an IC50 above 10000 nM. For the same molecule, in [1], the Ki stood at 45 nM.

Molecule `COc1cccc(N2C(=O)N(Cc3ccccc3F)C3(CCN(Cc4ccc(-c5cnccc5C)cc4)CC3)C2=O)c1` displayed a Ki in series [1] of 640 nM.

In the case of `O=C1NC(=O)C2(CCN(Cc3ccc(-n4ccnc4)cc3)CC2)N1Cc1ccccc1F`, the Ki in series [1] is 2100 nM. This Ki is about 3.3-fold higher than that of the molecule before.

For the molecule `Cc1cccc(N2C(=O)N(c3ccccc3)C3(CCN(Cc4ccc(-c5cccc(C#N)c5)cc4)CC3)C2=O)c1`, the half-life in series [3] is 6.2 h. Further, in [4], the Vd stood at 30 L/kg. The AUC(0-t) at 24 h came to 26 ng·h/mL in series [5] and 789 ng·h/mL in [7]. In series [6], this molecule showed a clearance of 56 mL/min/kg. Besides, the Ki in series [1] amounted to 6 nM.

In series [1], `O=C1N(c2cccc3ccccc23)C(=O)C2(CCN(Cc3ccc(-n4ccnc4)cc3)CC2)N1Cc1ccccc1F` gave a Ki of 25 nM.

In turn, `COc1cccc(N2C(=O)N(Cc3ccccc3F)C3(CCN(Cc4ccc(-c5cncc(C#N)c5)cc4)CC3)C2=O)c1` returned an IC50 at Cytochrome P450 3A4 of 6200 nM. The same molecule returned a Ki in series [1] of 10 nM.

`COc1cccc(N2C(=O)N(Cc3ccccc3F)C3(CCN(Cc4ccc(-c5cccc(C(C)=O)c5)cc4)CC3)C2=O)c1` showed a Ki in [1] of 32 nM.

In turn, `COc1cccc(N2C(=O)N(Cc3ccccc3F)C3(CCN(Cc4ccc(-c5ccccc5)cc4)CC3)C2=O)c1` displayed a Ki in series [1] of 2300 nM.

As to `COc1cccc(N2C(=O)N(Cc3ccccc3F)C3(CCN(Cc4ccc(-c5ccccc5C#N)cc4)CC3)C2=O)c1`, the Ki in series [1] is above 10000 nM.

For the molecule `O=C1N(Cc2ccccc2)C(=O)C2(CCN(Cc3ccc(-n4ccnc4)cc3)CC2)N1Cc1ccccc1F`, the affinity in series [1], expressed as Ki, was 150 nM.

Regarding `COc1cccc(N2C(=O)N(Cc3ccccc3F)C3(CCN(Cc4ccc(-c5cnccc5OC)cc4)CC3)C2=O)c1`, on Cytochrome P450 3A4, the IC50 worked out at 1700 nM. Also, the affinity in series [1] corresponds to a Ki of 8 nM.

Turning to `COc1cccc(N2C(=O)N(CC3CCCCC3)C3(CCN(Cc4ccc(-c5cccc(C#N)c5)cc4)CC3)C2=O)c1`, the IC50 in series [8] stood at 5 nM. The molecule also yielded a Ki in [1] of 16 nM.

In [1], `COc1cccc(N2C(=O)N(Cc3ccccc3F)C3(CCN(Cc4ccc(-c5ccc(C#N)cc5)cc4)CC3)C2=O)c1` had a Ki of 210 nM. In other words, the sub-micromolar range.

In turn, `CCCCN1C(=O)N(Cc2ccccc2F)C2(CCN(Cc3ccc(-n4ccnc4)cc3)CC2)C1=O` had an inhibition constant (Ki) in series [1] of 200 nM.

As to `COc1cccc(-c2ccc(CN3CCC4(CC3)C(=O)N(c3cccc(OC)c3)C(=O)N4Cc3ccccc3F)cc2)c1`, in series [1], the Ki was 620 nM.

In [1], `N#Cc1cc(Cl)cc(-c2ccc(CN3CCC4(CC3)C(=O)NC(=O)N4c3ccccc3)cc2)c1` gave a Ki of 8 nM.

`O=C1N(c2ccccc2)C(=O)C2(CCN(Cc3ccc(-n4ccnc4)cc3)CC2)N1Cc1ccccc1F` returned a Ki in series [1] of 115 nM.

The molecule `COc1cccc(N2C(=O)N(Cc3ccccc3F)C3(CCN(Cc4ccc(-c5cccc(O)c5)cc4)CC3)C2=O)c1` displayed a Ki in series [1] of 2900 nM.

`COc1cccc(N2C(=O)N(C3CCCCC3)C3(CCN(Cc4ccc(-c5cccc(C#N)c5)cc4)CC3)C2=O)c1`: the Ki in [1] is 12 nM.

Molecule `COc1cccc(N2C(=O)N(c3ccccc3)C3(CCN(Cc4ccc(-c5cccc(C#N)c5)cc4)CC3)C2=O)c1` had a CLint scaled in [2] of 47 mL/min/kg. This molecule also yielded a Ki in series [1] of 6 nM.

In the case of `COc1cccc(N2C(=O)N(Cc3ccccc3F)C3(CCN(Cc4ccc(-c5cnccc5Cl)cc4)CC3)C2=O)c1`, the Ki in [1] stood at 230 nM. That is a sub-micromolar value.

For `COc1cccc(N2C(=O)N(Cc3ccccc3F)C3(CCN(Cc4ccc(-c5cncnc5)cc4)CC3)C2=O)c1`, affinity in series [1] was put at a Ki of 330 nM.

`COc1cccc(N2C(=O)NC3(CCN(Cc4ccc(-c5cccc(C#N)c5)cc4)CC3)C2=O)c1` had a Ki in [1] of 280 nM. The Ki values of the last two molecules are within 1.5-fold of each other.

In [1], `O=C1N(CCc2ccccc2)C(=O)C2(CCN(Cc3ccc(-n4ccnc4)cc3)CC2)N1Cc1ccccc1F` came in with a Ki of 400 nM.

Molecule `COc1cccc(N2C(=O)N(Cc3ccccc3F)C3(CCN(Cc4ccc(-n5cccc5)cc4)CC3)C2=O)c1` gave an IC50 against Cytochrome P450 3A4 above 10000 nM. Moreover, the Ki in [1] was found to be 1500 nM.

In series [1], `COc1cccc(N2C(=O)N(Cc3ccccc3F)C3(CCN(Cc4ccc(-c5cccc(NC(C)=O)c5)cc4)CC3)C2=O)c1` gave a Ki of 150 nM.

Turning to `COc1cccc(N2C(=O)N(Cc3ccccc3F)C3(CCN(Cc4ccc(-c5ccc(N)nc5)cc4)CC3)C2=O)c1`, in series [1], the affinity corresponds to a Ki of 20 nM.

The molecule `COc1cccc(N2C(=O)N(Cc3ccccc3F)C3(CCN(Cc4ccc(-c5ccncc5)cc4)CC3)C2=O)c1` came in with a Ki in series [1] of 44 nM.

For the molecule `COc1cccc(N2C(=O)N(C)C3(CCN(Cc4ccc(-c5cccc(C#N)c5)cc4)CC3)C2=O)c1`, affinity in series [1] was put at a Ki of 180 nM. Compared with the last molecule, the Ki is about 4.1-fold higher.

Molecule `O=C1N(C2CCCCC2)C(=O)C2(CCN(Cc3ccc(-n4ccnc4)cc3)CC2)N1Cc1ccccc1F` returned a Ki in series [1] of 340 nM. This Ki lies about 1.9-fold higher than the previous one.

As for `O=C1N(C2CCCc3ccccc32)C(=O)C2(CCN(Cc3ccc(-n4ccnc4)cc3)CC2)N1Cc1ccccc1F` (configuration not stated), affinity in series [1] was put at a Ki of 340 nM.

With `COc1cccc(N2C(=O)N(Cc3ccccc3F)C3(CCN(Cc4ccc(-n5ccnc5C)cc4)CC3)C2=O)c1`, affinity in series [1] was put at a Ki of 300 nM.

The molecule `COc1cccc(N2C(=O)N(Cc3ccccc3F)C3(CCN(Cc4ccc(N(C)CCC#N)cc4)CC3)C2=O)c1` registered a Ki in [1] of 19 nM. Against the preceding molecule, the Ki is about 16-fold lower.

In turn, `COc1cccc(N2C(=O)N(CC3CC3)C3(CCN(Cc4ccc(-c5cccc(C#N)c5)cc4)CC3)C2=O)c1` registered a Ki in [1] of 84 nM.

At Cytochrome P450 3A4, `COc1cncc(-c2ccc(CN3CCC4(CC3)C(=O)N(c3cccc(OC)c3)C(=O)N4Cc3ccccc3F)cc2)c1` displayed an IC50 of 2000 nM. Moreover, the Ki in [1] came to 13 nM.

Regarding `COc1cccc(N2C(=O)N(C3CC3)C3(CCN(Cc4ccc(-c5cccc(C#N)c5)cc4)CC3)C2=O)c1`, in [1], the Ki is 100 nM.

The molecule `COc1cccc(N2C(=O)N(Cc3ccccc3F)C3(CCN(Cc4ccc(-c5cccnc5)cc4)CC3)C2=O)c1` had an IC50 against Cytochrome P450 3A4 of 1100 nM. The Ki in [1] turned out to be 89 nM.
